Screening data: PubChem BioAssay, Broad Institute
ERAP1 inh: inhibitors of human ERAP1 aminopeptidase. recombinant ERAP1, Leu-AMC fluorescence, 60 min. inhibition, % at 10.7 µM. actives 0.15% (n = 340,000);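 active = mean replicate inhibition of at least 30%, or all replicates individually reaching that 30% level; inactive = mean below 30% and not every replicate reaching it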;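 also: 0% = neutral control wells and 100% = L-leucinethiol positive control wells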
S100A4 inh HTS: blocks human S100A4 binding to myosin IIA peptide; P26447; S100A4/TAMRA-MyoIIA peptide fluorescence polarization; inhibition, % at 10.7 µM; actives 0.14% (n = 360,000);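 active = mean inhibition of at least 70% across replicates, with every replicate also reaching that level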
Target sequence (P26447 whole entry, looked up): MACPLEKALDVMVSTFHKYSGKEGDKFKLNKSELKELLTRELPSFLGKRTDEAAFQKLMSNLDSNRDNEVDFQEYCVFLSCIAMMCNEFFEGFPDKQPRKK
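Test system: S100A4 monomer protein. Medium: HEPES buffer with Ca2+, pH 7.2. Reagent: fluorescent myosin IIA peptide, 5 nM. Compound dosing: single-point compound testing. Timing: 5 min between mix addition and reading. Benchmarks: DMSO neutral and TFP positive wells.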
E-sel inducer: induces E-selectin expression in human endothelial cells; P16581; HUVEC E-selectin immunofluorescence imaging; normalized: neutral wells 0, TNF-alpha wells 100; activation, % at 7.58 µM; actives 0.37% (n = 260,000);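 active = mean E-selectin-positive cell signal at least 10% of the positive control, reached in at least 60% of replicates, without over 20% cell loss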
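Read-out: % PE-positive cells | Test system: HUVEC | Doses: One compound dose added by pin transfer | Buffer or medium: EGM-2 over gelatin coat | Signal: Immunofluorescence imaging | Benchmarks: TNF-alpha, DMSO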
rRNA inh HTS: selective bacterial rRNA inhibition in E. coli | E. coli WT GFP vs humanized-ribosome RFP mutants, fluorescence, 24 h; active compounds read low; DMSO median 0, no signal -100 | AID 720706 | actives 1.6% (n = 350,000) | GFP signal change (wild-type ribosome), % (test concentration not listed);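 active = significant combined selectivity score with lowered wild-type GFP, culture density cut under 30%, mutant RFP and density less affected; inactive = any of these conditions unmet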
AF4-AF9 inh: blocks AF4 peptide binding to human AF9. P42568. inhibition, % at 10 µM. actives 0.47% (n = 350,000). AlphaScreen, biotin-AF4 peptide binding to FLAG-AF9;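 active = every replicate reaching a set inhibition limit, whatever the replicate mean, cut at about 25% in these data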;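 also: 0% = plate neutral control median and 100% = total signal loss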
SIRT5 inh: sirtuin-5 (human) deacylase inhibition. Q9NXA8. Purified SirT5, succinyl-peptide AMC, trypsin-coupled fluorescence. inhibition, % at 15 µM. actives 1.1% (n = 330,000); in the data active = inhibition above about 15%
Target sequence (Q9NXA8 whole entry, looked up): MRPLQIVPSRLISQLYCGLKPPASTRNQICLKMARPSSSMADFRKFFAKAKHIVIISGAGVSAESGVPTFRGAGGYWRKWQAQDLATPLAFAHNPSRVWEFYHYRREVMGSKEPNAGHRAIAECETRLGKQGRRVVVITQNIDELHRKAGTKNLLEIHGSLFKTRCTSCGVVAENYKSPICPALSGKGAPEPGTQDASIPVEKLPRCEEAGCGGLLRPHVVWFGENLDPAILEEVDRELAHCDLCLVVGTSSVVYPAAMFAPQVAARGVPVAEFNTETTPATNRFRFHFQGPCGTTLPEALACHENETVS
Starred values were filed as active, the others as inactive; x = not tested or not shown; + = active, no number. The list is not random: actives were taken first. Their share in the collection is about 3.4%.

SMILES | ERAP1 inh | S100A4 inh HTS | E-sel inducer | rRNA inh HTS | AF4-AF9 inh | SIRT5 inh
Cc1ccc(S(=O)(=O)N2[C@@H](c3ccc(F)cc3)C(C(=O)O)=CC[C@H]2c2cccc(C)c2)cc1 | x | 1 | 0 | -25* | 0 | x
CCN(Cc1ccccc1)S(=O)(=O)CCNC(=O)c1ccccc1 | 1 | -1 | 1 | -3 | 0 | -2
O=C(Nc1ccc(N2CCCCCC2)cc1)c1ccc[nH]1 | 1 | -5 | 0 | 1 | 34* | -15
O=C(O)CSc1cc(NS(=O)(=O)c2cccc([N+](=O)[O-])c2)c2ccccc2c1O | 8 | 0 | x | -34* | x | 6
C[C@@H]1CN([C@@H](C)CO)C(=O)c2cc(-c3cccnc3)cnc2O[C@@H]1CN(C)C(=O)Cc1cccnc1 | -1 | 9 | 0 | 5 | -4 | 0
Cc1cccc(-c2ccc3[nH]c4c(c3c2)CCN2C[C@@H]([C@H](C)O)[C@@H](N(C)C(=O)Nc3ccc(F)cc3)C[C@@H]42)c1 | 7 | -10 | 0 | -22* | 12 | 2
C[C@H](CO)N1C[C@H](C)[C@H](CN(C)Cc2ccc(Oc3ccccc3)cc2)Oc2c(NC(=O)c3ccc(-c4nccs4)cc3)cccc2C1=O | -4 | 1 | -1 | 5 | -2 | 14
Cc1cc(C)n(CC(=O)c2cccc(N)c2)n1 | 4 | -6 | 0 | 8 | -4 | 20*
Cc1noc(C)c1S(=O)(=O)Nc1ccc2c(c1)CC(=O)N([C@H](C)CO)C[C@H](C)[C@H](CN(C)C(=O)Nc1ccc3c(c1)OCO3)O2 | x | x | 4 | 2 | x | x
CC(C)(C)Cc1nnc(NC(=O)Cc2cccs2)s1 | 2 | -5 | -1 | -4 | -2 | 29*
c1ccc(Nc2nnc(-c3cccnc3)s2)cc1 | 0 | -1 | 48* | 14 | -1 | -2
CC(C)CC#Cc1ccc([C@H]2[C@@H](CO)N3CCCCN(C(=O)NC4CCCC4)C[C@@H]23)cc1 | 2 | -4 | 0 | -35 | -14 | 6
CC(C)NC(=O)Nc1cccc2c1O[C@@H](CN(C)Cc1ccc(C(F)(F)F)cc1)[C@@H](C)CN([C@H](C)CO)C2=O | 1 | -6 | 53* | 0 | 3 | 3
CN(C(=O)CSc1nc2ccccc2o1)C1CCS(=O)(=O)C1 (centres undefined) | 0 | 0 | x | 4 | 2 | 16*
CN(C)C(=O)c1ccc(NC(=O)CSc2nc3ccccc3[nH]2)cc1 | -3 | 2 | -1 | -21* | 1 | -1
Cc1ccc(S(=O)(=O)Nc2ccc3c(c2)CC(=O)N([C@H](C)CO)C[C@H](C)[C@@H](CN(C)S(=O)(=O)c2ccccc2)O3)cc1 | x | x | 0 | -5 | x | x
CC(C)CC#Cc1ccc([C@H]2[C@H](CO)N3CCCCN(C(=O)NC4CCCC4)C[C@@H]23)cc1 | 2 | 4 | 0 | -59 | 6 | 17*
C[C@@H]1CN([C@@H](C)CO)C(=O)c2cc(NC(=O)CCCN(C)C)ccc2O[C@@H](C)CCCCO[C@H]1CN(C)C(=O)CCCN(C)C | -2 | 11 | x | 1 | -1 | 3
CCOc1ccccc1NC(=S)NNS(=O)(=O)c1c(C)cc(C)cc1C | -3 | -2 | -2 | -16* | 6 | 3
COc1ccc(NC(=O)N2CCC3(CC2)CN(CC2CC2)[C@@H](CO)c2c3c3ccc(OC)cc3n2C)cc1 | x | x | x | -3 | x | x
O=C(C[C@H]1C=C[C@H](NC(=O)c2cccc(F)c2)[C@@H](CO)O1)NCCN1CCCC1 | -4 | 10 | -1 | 0 | -1 | -1
O=C(O)c1ccc(NC(=O)c2ccc3c(c2)C(=O)N(c2ccccc2)C3=O)cc1 | -8 | -1 | 0 | 6 | -1 | 13
CCCC#Cc1ccc2c(c1)O[C@@H](CN(C)C)[C@@H](C)CN([C@H](C)CO)S2(=O)=O | -1 | 6 | 1 | 0 | 2 | -2
O=C(COc1ccc(Cl)cc1Cl)NC(=S)N1CCCc2ccccc21 | 6 | -1 | x | -26* | -7 | -3
Cc1c(C(=O)O)cccc1-n1c(C)cc(/C=N/Nc2ccc([N+](=O)[O-])cn2)c1C | 14 | -5 | x | 16 | 4 | 16*
SMILES | ERAP1 inh | S100A4 inh HTS | E-sel inducer | rRNA inh HTS | AF4-AF9 inh | SIRT5 inh
NC(=O)C1CCN(C2=C(NS(=O)(=O)c3ccc(Br)cc3)C(=O)c3ccccc3C2=O)CC1 | -1 | -3 | x | -31* | 32* | -2
COc1ccc(NC(=O)Nc2ccc3c(c2)C(=O)N([C@H](C)CO)C[C@H](C)[C@H](CN(C)S(=O)(=O)c2ccc(F)cc2)OCCCC[C@@H](C)O3)cc1 | 0 | -18 | x | 5 | -1 | 1
Cc1cc(-c2ccc(Br)cc2)n[nH]1 | x | -3 | -1 | -1 | -1 | 16*
CC(C)CNC(=O)COC(=O)c1cccc(S(=O)(=O)NCC(F)(F)F)c1 | 1 | 0 | x | 4 | 25* | -2
C[C@H]1CN([C@@H](C)CO)C(=O)Cc2cc(N(C)C)ccc2O[C@H]1CN(C)Cc1ccc(Oc2ccccc2)cc1 | -2 | 4 | 6 | -20 | 48* | 0
O=C(c1ccc(Br)cc1)c1cc2ccc(O)cc2oc1=O | -6 | -5 | 46* | -33 | 2 | 3
CCN1/C(=C\c2ccc3cc(C)ccc3[n+]2CC)Sc2cc(C)c(C)cc21 | 15 | -39 | x | 9 | 5 | 3
C[C@H](CO)N1C[C@H](C)[C@H](CN(C)Cc2ccc(C(F)(F)F)cc2)Oc2c(NS(C)(=O)=O)cccc2C1=O | 0 | 5 | -4 | 1 | 0 | -2
Cc1noc(C)c1NC(=O)N(C)C[C@H]1Oc2cc(C#CCC3CCCC3)ccc2S(=O)(=O)N([C@H](C)CO)C[C@H]1C | 1 | 10 | 2 | -5 | 37* | -18
Cc1noc(C)c1S(=O)(=O)Nc1ccc2c(c1)CC(=O)N([C@H](C)CO)C[C@H](C)[C@H](CN(C)Cc1ccc(-c3ccccc3)cc1)O2 | 4 | 15 | 1 | 3 | 7 | 15*
O=C(C[C@@H]1CC[C@@H](NC(=O)Nc2ccc(C(F)(F)F)cc2)[C@H](CO)O1)NCc1ccccn1 | -1 | -3 | 1 | 0 | 0 | 2
O=C(NCC1CCN(C(=O)C(=O)c2cc3ccccc3o2)CC1)c1ccc2c(c1)OCCCO2 | 5 | 2 | 0 | -17* | 2 | x
CO[C@H]1CN(C)C(=O)c2ccc(NC(=O)NC(C)C)cc2OC[C@@H](C)N(CC2CC2)C[C@@H]1C | 0 | 3 | 0 | 2 | -12 | 11
COc1ccccc1-c1ccc2n(c1=O)C[C@@H]1[C@@H](CO)[C@H](C(=O)N3CCCCC3)[C@H]2N1CC1CC1 | 0 | -18 | 0 | 1 | 1 | 20*
CO[C@H]1CN(C)C(=O)c2cc(NC(=O)NC3CCCC3)ccc2OC[C@@H](C)NC[C@H]1C | x | x | x | 0 | x | x
CN(Cc1ccccc1)C(=O)COC(=O)c1cncc(Br)c1 | 0 | 0 | 2 | 9 | -1 | 17*
